High-throughput results as filed in PubChem.
MC4R ag barr – human MC4R agonism via beta-arrestin | P32245 | U2OS MC4R beta-arrestin complementation, luminescence; percent of melanotan II response, DMSO zero | activation, % at 8.9 µM | 0.98% of 360,000 active | AID 540308;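 active = activation above a per-plate cutoff, the mean activation of sample wells on that plate plus 3 SD, cut at about 8% in these data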
Target sequence (P32245 whole entry, looked up): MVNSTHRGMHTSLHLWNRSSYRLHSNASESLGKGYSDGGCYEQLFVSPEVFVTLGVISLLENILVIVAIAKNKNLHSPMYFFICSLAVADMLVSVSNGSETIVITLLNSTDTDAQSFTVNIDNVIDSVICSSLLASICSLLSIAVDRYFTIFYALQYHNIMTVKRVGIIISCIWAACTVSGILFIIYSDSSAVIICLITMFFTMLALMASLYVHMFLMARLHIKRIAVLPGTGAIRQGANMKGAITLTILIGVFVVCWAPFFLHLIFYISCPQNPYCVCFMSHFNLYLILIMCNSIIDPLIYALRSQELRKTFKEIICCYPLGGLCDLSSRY
MC4R antagonist – antagonists of human melanocortin 4 receptor (MC4R) | P32245 | MC4R-expressing cells, MTII-stimulated cAMP, LANCE TR-FRET | inhibition, % at 6.5 µM | 0.48% of 360,000 active | AID 540295;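 active = inhibition above its plate's cutoff, the mean of tested wells on that plate plus 3 SD, cut at about 29% in these data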
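Assay system: U2OS cells stably expressing human melanocortin 4 receptor (MC4R) / Dosing: 6.5 µM / Timing: compound 30 min, challenge 1 h, detection 1 h / Measured by: Eu-cAMP/anti-cAMP TR-FRET, emission 671 nm / Replicates: singlicate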
MsrA act – bovine methionine sulfoxide reductase A activation; purified bovine MsrA, absorbance read-out; activation, % at 10.6 µM; 0.3% of 360,000 active; in the data active = activation above about 7.5%
MsrA inh – bovine MsrA inhibition; inhibition, % at 15.5 µM; purified bovine MsrA, absorbance read-out; AID 651718; 0.75% of 360,000 active; in the data active = inhibition above about 4.5%
Of the large screens only hits and unclear results are named; the others gave an inactive call. Compounds with a hit are over-represented: about 2.3% of the library has one in this group of screens.

O=C(Oc1ccc(-c2cnc3ccccc3n2)cc1)c1cc([N+](=O)[O-])ccc1Cl	MC4R antagonist 29.3
COc1ccc(-c2c(C)nc(N)nc2-c2ccc(OCc3ccc(C)cc3)cc2O)cc1OC	MC4R ag barr 9.6
O=C(COC(=O)c1ccccc1O)Nc1cc(S(=O)(=O)N2CCCCCC2)ccc1Cl	none
O=C(/C=C/c1cccs1)c1ccc(NC(=O)c2cccc(Br)c2)cc1	none
FC(F)(F)c1nc(NCc2ccccc2)c2nnn(Cc3ccccc3)c2n1	MC4R ag barr 8.4
N#CC(=Cc1cccs1)c1nc(-c2ccc(Cl)cc2)cs1	MC4R ag barr 9.2
O=C(CNC(=O)c1sc2ccccc2c1Cl)NCc1cccc(C(F)(F)F)c1	MC4R ag barr 9.4
O=C(CSc1ccccn1)Nc1cccc(NC(=O)CSc2ccccn2)n1	MC4R ag barr 9.1
CC(=O)Nc1ccc(/C=C(\C#N)C(=O)NC2CCCCC2)cc1	MsrA inh 4.6
COCCNC(=O)C1(C)CCN(C(=O)c2nc(C)oc2C)C1 (stereo not drawn)	none
COc1ccc(-c2cc(C(=O)N(C)Cc3nc4ccccc4c(=O)[nH]3)c3ccccc3n2)cc1OC	none
O=C(COC(=O)c1ccccc1)Nc1cc(S(=O)(=O)N2CCCCCC2)ccc1Cl	MC4R ag barr 8.8
COc1cc(NC(=O)c2cc(-c3cccnc3)nc3ccc(Br)cc23)cc(OC)c1	MC4R ag barr 8.2
Cc1ccc(C)c(S(=O)(=O)N2CCN(C(=O)c3ccccn3)CC2)c1	none
CCc1ccc(S(=O)(=O)/N=C2/C=C(Sc3ncn[nH]3)C(=O)c3ccccc32)cc1	MC4R antagonist 60 (no result: MsrA inh)
CC(C)(C)c1ccc(C(O)c2ncc(-c3ccccc3F)[nH]2)cc1 (stereo not drawn)	MC4R ag barr 8.2
Cc1ccc2c(C)c(C(=O)Nc3ccc(S(N)(=O)=O)cc3)oc2c1C	none
COc1cccc(/C=N/NC(=S)NCc2ccco2)c1OC	none
CCCCNC(=S)N/N=C/c1ccc(C)s1	MsrA inh 4.7
COc1ccc(C2CC(c3ccc(F)cc3)n3nc(NC(=O)c4ccco4)nc3N2)cc1 (stereo not drawn)	none
Cc1cc2oc(C(=O)Nc3ccc(S(N)(=O)=O)cc3)c(C)c2cc1Cl	MC4R ag barr 8.4
O=C(Nc1ccc2nsnc2c1)c1cccs1	none
O=C(N/N=C/c1cccc([N+](=O)[O-])c1)c1cccs1	none
Cc1cc(C(=O)OCC(=O)NCc2ccco2)c(C)n1-c1ccc(F)cc1	MsrA act 8.5
CCOc1ccc(N2C(=O)/C(=C/c3cccs3)N(CC(=O)OC)C2=S)cc1	MC4R ag barr 20.0
Cc1ccccc1NC(=O)C(=O)c1cn(C)c2ccccc12	MC4R ag barr 12.4
COc1ccc(C2=Nn3c(nnc3-c3ccccc3OC)SC2)cc1OC1CCOC1 (stereo not drawn)	MsrA inh 4.6
C#CCOCCOCCOCCNc1nc(N2CCN(C(=O)[C@H](CCCCN)n3cc([C@@H](N)CC(C)C)nn3)CC2)nc(N2CCN(C(=O)[C@H](Cc3cc4ccccc4[nH]3)n3cc([C@@H](N)Cc4ccc(O)cc4)nn3)CC2)n1	none (no result: MsrA inh)
O=C1[C@H](Cc2ccccc2)NCC=CC[C@H](c2ccc(Cl)cc2)N1Cc1ccccc1	MC4R ag barr 8.6
Oc1ccc(N=Nc2n[nH]c(-c3ccccc3)n2)cc1	none
CCC(CC)C(=O)c1c[nH]c(C(=O)NCc2ccccc2OC)c1	none
Cc1cc(C)cc(N2C(=O)C=CC2=O)c1	MC4R antagonist 32.7
Cc1ccc(/C=N/NC(=S)NCCc2ccccc2)s1	none
CCC(=O)Nc1cccc(-c2nc3ccc(C)cc3o2)c1	none
C=CCc1cccc2cc(C(=O)Nc3ccccc3C(=O)O)c(=O)oc12	MsrA inh 4.9
CCc1ccc(OC(=O)Cc2ccc(OC)c(S(=O)(=O)N3CCOCC3)c2)cc1	none
Cc1ccc(CONS(=O)(=O)c2cc(C)ccc2C)cc1	MC4R ag barr 8.2
O=C1c2ccc3c4c(ccc(c24)C(=O)N1NC(=O)C(F)(F)F)CC3	none
COc1ccc(OC)c(C(=O)Cn2nnc(-c3ccc(N4CCOCC4)cc3)n2)c1	MC4R ag barr 9.3
COc1ccc(-c2cc(NC(C)=O)c3ncc(-c4ccc(OC)c(OC)c4)n3c2)c(OC)c1	none
Cc1cccnc1C(NC(=O)C1CCN(CCCc2ccccc2)CC1)c1ccc(Cl)cc1 (stereo not drawn)	none
COc1ccccc1NC(=O)NCc1nc(-c2ccc(C(F)(F)F)cc2)no1	MC4R ag barr 8.5
COc1ccc(N2CCN(C(=O)COc3ccc4c(C)cc(=O)oc4c3C)CC2)cc1	none
c1ccc(Cn2c(-c3ccccc3)nc3nc4ccccc4nc32)cc1	MC4R ag barr 9.3
CCOC(=O)c1c(NC(=O)COC(=O)c2ccc(O)cc2)sc(C(=O)NC)c1C	none
Cc1ccc(/C=N/NC(=O)CCCOc2ccc(Cl)cc2Cl)cc1[N+](=O)[O-]	MC4R ag barr 9.0
N#Cc1ccc(-c2ccc(OCC(=O)NCCc3ccccc3)cc2)cc1	MC4R ag barr 9.1
CCn1c2ccccc2c2cc(NC(=O)CSc3nnnn3-c3ccccc3)ccc21	MC4R ag barr 8.7
COc1ccc2c(c1)c(N=NC(N)=S)c(O)n2CC(=O)c1ccccc1	MC4R ag barr 12
CC1=CC(=O)C(C(C)C)=C/C1=N/OC(=O)c1cccc([N+](=O)[O-])c1	none
CCn1nccc1C(=O)Nc1nccs1	none
COc1ccccc1NC(=S)NC(=O)C1CC1	none
CSc1ccc(/C=C(\C#N)C(=O)NC2CCCCC2)cc1	none
CC(Sc1nnnn1C1CC1)C(=O)N1c2ccccc2NC(=O)C1(C)C (stereo not drawn)	none
C[C@H](CO)N1C[C@H](C)[C@@H](CN(C)Cc2cccnc2)OCc2cnnn2CCCC1=O	none
COC(=O)C1OC1c1cc([N+](=O)[O-])ccc1OC (stereo not drawn)	none
COc1ccc(OCCOc2ccc(S(=O)(=O)N3CCCC3)cc2C(N)=O)cc1	none
Cc1ccc(CNc2oc(COc3ccccc3Cl)nc2C#N)cc1	MC4R ag barr 9.5
CC(C)CCNC(=O)NC(=O)CSc1nnc(-c2ccccc2Br)o1	MC4R ag barr 8.4
CC1=CC(=O)C(C(C)C)=CC1=NC(=O)c1ccc(C)cc1	MC4R antagonist 51
CCOc1ccccc1NC(=O)c1cccc(NC(=O)c2ccco2)c1	none
O=C1CCC(=O)N1CN(C(=O)c1ccco1)c1ccc(Cl)c(Cl)c1	none
COC(=O)c1cccc(-n2c(C)cc(/C=C3\SC(=O)NC3=O)c2C)c1	none
COc1ccc(CN(CCC(c2ccccc2)c2ccc(OC(C)C)cc2)C(=O)CCl)cc1OC (stereo not drawn)	MC4R ag barr 21
O=C(Nc1cc(C(F)(F)F)ccc1Cl)C1CCN(c2nnc(-n3cccc3)s2)CC1	MC4R ag barr 8.6
CCOC(=O)CSc1nnc(CNc2cccc(Cl)c2)n1-c1ccccc1	none
CN(c1ccc(C(=O)NCc2ccc3c(c2)OCO3)cc1)S(=O)(=O)c1ccccc1	none
O=C(N/N=C/c1cn(-c2ccccc2)nc1-c1cccnc1)c1ccccc1	none
CN(CC(=O)Nc1ccc(F)cc1)C(=O)COc1ccc([N+](=O)[O-])cc1Cl	none
